Reference: ChEMBL document CHEMBL4699643, “γ-Ketobenzyl-Modified Nucleoside Triphosphate Prodrugs as Potential Antivirals” (J Med Chem, 2020)
pEC50: −log10 of the molar value.

What was measured:
[1] = Stability in pH 7.3 PBS assessed as pig liver esterase mediated hydrolysis by measuring half life upto 2 hrs by HPLC analysis; assay type: ADME, Sus scrofa
Procedure, shortened: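 Porcine liver esterase (3 mg/mL in PB) added to compound diluted from a 6.0 mM DMSO/water solution into DMSO and 50 mM phosphate buffer, pH 7.3. Incubated at 37 °C. Timed aliquots snap-frozen in liquid nitrogen, then thawed, sonicated, centrifuged, filtered and analysed by HPLC. t½ calculated as for chemical hydrolysis.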

[2] = Chemical stability of compound assessed as half life in PBS at pH 7.3 by RP18-HPLC analysis; assay type: physicochemical
Procedure, shortened: (§1)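 From 50 mM DMSO stocks, diluted to 1.9 mM hydrolysis solutions in water/DMSO. Reaction started by adding phosphate buffer (50 mM, pH 7.3; 25 mM also stated). Incubated at 37 °C with time-course sampling. Starting material and products (γ-kb-NTP, d4TDP, thymine) followed by analytical rp18 HPLC, from which t½ was calculated.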

[3] = Stability of compound in human CEM/0 cell extract assessed as half life by RP18-HPLC analysis; assay type: ADME, tissue-based, CCRF-CEM
Procedure, shortened: (§2)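 Extract preparation: CEM CD4⁺ T-cells grown in RPMI-1640 to ~3 × 10⁶ cells/mL, washed in cold PB, resuspended at 10⁸ cells/mL, sonicated, clarified at 10,000 rpm and stored at −80 °C. Compounds from 50 mM DMSO stock (diluted to 6.0 mM in DMSO) incubated in the extract. Reactions stopped with THF, put on ice, centrifuged and filtered.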

[4] = tested on: Human immunodeficiency virus 1; experiment: Antiviral activity against HIV1 3B infected in human CEM/0 cells assessed as inhibition of virus-induced syncytia cell formation measured after 4 to 5 days by microscopic analysis; assay type: functional, organism-based; details: Human immunodeficiency virus 1, 3B, CCRF-CEM
Procedure, shortened: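 Syncytium-inhibition assay in wild-type CEM/0 or TK-deficient CEM/TK⁻ cells, ~3 × 10⁵ cells/mL, infected with 100 CCID₅₀/mL HIV-1(III_B) or HIV-2(ROD), with serial compound dilutions. Incubated 4−5 days at 37 °C in humidified CO₂ atmosphere. Giant cells scored microscopically; EC₅₀ is the concentration halving HIV-induced giant cell formation. Values are the mean ± SD of n = 2−3 independent experiments.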

[5] = Cytotoxicity against human CEM/0 CD4+ T cells assessed as reduction in cell viability; assay type: cell-based, CCRF-CEM
Procedure, shortened: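 Cytostatic readout: CC₅₀ is the compound concentration inhibiting CEM CD4⁺ T-cell proliferation by 50%. Values are the mean ± SD of n = 2−3 independent experiments.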

[6] = Prodrug conversion in PBS buffer at pH 7.3 assessed as pig liver esterase-mediated cleavage of ketobenzyl-residue measured over 800 hrs by HPLC analysis; assay type: ADME, Sus scrofa; details: pH 7.3, 800 h
[7] = Prodrug conversion in human CEM/0 cell extract assessed as gamma-kb-d4TTP formation by RP18-HPLC analysis; assay type: ADME, tissue-based; details: ccrf-cem; procedure, shortened: as §2
[8] = Prodrug conversion in human CEM/0 cell extract assessed as d4TDP formation by RP18-HPLC analysis; assay type: ADME, tissue-based; details: ccrf-cem; procedure, shortened: as §2
[9] = Prodrug conversion in human CEM/0 cell extract assessed as NTP formation by RP18-HPLC analysis; assay type: ADME, tissue-based; details: ccrf-cem; procedure, shortened: as §2
[10] = tested on: Human immunodeficiency virus 2; experiment: Antiviral activity against HIV2 ROD infected in human TK-deficient […] cells assessed as inhibition of viral-induced giant cell formation incubated for 4 to 5 days by microscopy; details: Human immunodeficiency virus 2, ISOLATE ROD
[11] = tested on: Human immunodeficiency virus 2; experiment: Antiviral activity against HIV2 ROD infected in human CEM/0 cells assessed as inhibition of virus-induced syncytia cell formation measured after 4 to 5 days by microscopic analysis; details: Human immunodeficiency virus 2, ISOLATE ROD, CCRF-CEM
[12] = Prodrug conversion in human CEM/0 cell extract assessed as d4TTP formation after 96 hrs by HPLC analysis; assay type: ADME, tissue-based; details: ccrf-cem; procedure, shortened: as §2
[13] = Substrate activity at human DNA polymerase gamma assessed as increase in primer extension incubated at 37 degC for 60 mins and at 80 degC for 3 mins in presence of fluorescent-lebelled dATP, dCTP and dGTP by PAGE analysis; assay type: ADME; details: 1.05 h, time 63 min
Procedure, shortened: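 Human DNA polymerase γ (4 U) with Cy3-primer/template duplex 0.20 μM in 60 mM Tris-HCl pH 8, 5 mM MgOAc, 1.0 mM DTT, 0.1 mM spermine, 0.01% BSA. Preincubated 5 min at 37 °C without nucleotides, then run 60 min at 37 °C with nucleotides 250 μM, then 80 °C for 3 min. Denaturing 15% PAGE with fluorescence imaging.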

[14] = Chemical stability of compound in PBS at pH 7.3 by RP18-HPLC analysis; assay type: physicochemical; details: buffer; procedure, shortened: as §1
[15] = Prodrug conversion in human CEM/0 cell extract assessed as d4TDP formation after 96 hrs by HPLC analysis; assay type: ADME, tissue-based; details: ccrf-cem; procedure, shortened: as §2
[16] = Stability in human CEM/0 cell extract assessed as parent compound remaining after 98 hrs by HPLC analysis; assay type: ADME, tissue-based, CCRF-CEM; details: read-out: Stabilty; procedure, shortened: as §2
[17] = Substrate activity at HIV reverse transcriptase assessed as increase in primer extension incubated at 37 degC for 60 mins and at 80 degC for 3 mins in presence of fluorescent-lebelled dATP, dCTP and dGTP by PAGE analysis; assay type: ADME; details: human immunodeficiency virus, 1.05 h; time 63 min
[18] = Selectivity index, ratio of CC50 for cytotoxicity against human CEM/0 CD4+ T cells to EC50 for antiviral activity against HIV1 3B infected in human CEM/0 cells; assay type: toxicity, cell-based; details: read-out: Ratio CC50/EC50
Procedure, shortened: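 Selectivity index from CC₅₀ (50% inhibition of CEM cell proliferation) and EC₅₀ (50% inhibition of HIV-1(III_B)-induced giant cell formation in CEM/0 cells, 4−5 days, microscopy), both mean ± SD of n = 2−3 independent experiments.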

[19] = Substrate activity at HIV reverse transcriptase assessed as increase in primer extension incubated at 37 degC for 15 mins in presence of radiolabeled dATP, dCTP, and dGTP by PAGE analysis; assay type: ADME; details: human immunodeficiency virus, 0.25 h
Procedure, shortened: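 Template 30-mer annealed to a ³²P-labelled 25-mer primer (95 °C, then cooled to −20 °C over 3 h; 20 mM Tris-HCl pH 7.6, 50 mM NaCl). Reaction: 50 mM Tris-HCl pH 8.6, 10 mM MgCl₂, 40 mM KCl, nucleotides 66 μM, HIV-RT 0.2 U, duplex 0.32 μM. Run 15 min at 37 °C, stopped at 80 °C for 3 min. Resolved on denaturing 15% PAGE and read by phosphorimaging.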

[20] = Stability in human CEM/0 cell extract assessed as parent compound remaining up to 98 hrs by HPLC analysis; assay type: ADME, tissue-based, CCRF-CEM; details: read-out: Stabilty; procedure, shortened: as §2

| Structure (SMILES) | half-life [1] [h] | half-life [2] [h] | half-life [3] [h] | pEC50 [4] | Drug metabolism [6] | Drug metabolism [7] | Drug metabolism [8] | Drug metabolism [9] | pEC50 [10] | pEC50 [11] | Drug metabolism [12] | Activity [13] | Stabilty [14] | Drug metabolism [15] | remaining at 98 h [16] [%] | Activity [17] | Activity [19] | remaining at 98 h [20] [%] | CC50 [5] [nM] | selectivity ratio [18] |
| --- | --- | --- | --- | --- | --- | --- | --- | --- | --- | --- | --- | --- | --- | --- | --- | --- | --- | --- | --- | --- |
| CCCCCCCCCCCCCCCCCC(=O)Oc1ccc(COP(=O)(OCc2ccc(C(=O)CCCCCCCCCCCCCCCCC)cc2)OP(=O)(O)OP(=O)(O)OC[C@@H]2C=C[C@H](n3cc(C)c(=O)[nH]c3=O)O2)cc1 (stereo not given in full) | 0.167 | 11 | 2.1 | 6.38 | Metabolite_Notdetected | Metabolite_Detected | Metabolite_Detected | Metabolite_Notdetected | 6.42 | 6.08 |  |  |  |  |  |  |  |  | 28000 |  |
| CCCCCCCCC(=O)Oc1ccc(COP(=O)(OCc2ccc(OC(=O)CCCCCCCC)cc2)OP(=O)(O)OP(=O)(O)OC[C@@H]2C=C[C@H](n3cc(C)c(=O)[nH]c3=O)O2)cc1 |  | 52 | 2.5 | 6.51 |  |  |  |  | 5.65 | 6.21 |  |  |  |  |  |  |  |  | 52000 |  |
| CCCCCCCCCCCCCCCCCC(=O)Oc1ccc(COP(=O)(OCc2ccc(C(=O)CCCCCCCCC)cc2)OP(=O)(O)OP(=O)(O)OC[C@@H]2C=C[C@H](n3cc(C)c(=O)[nH]c3=O)O2)cc1 (stereo not given in full) | 0.167 | 94 | 7.8 | 6.24 | Metabolite_Notdetected | Metabolite_Detected | Metabolite_Detected | Metabolite_Notdetected | 5.96 | 6.11 |  |  |  |  |  |  |  |  | 35000 |  |
| CCCCCCCCCC(=O)c1ccc(COP(=O)(O)OP(=O)(O)OP(=O)(O)OC[C@H]2O[C@@H](n3cnc4c(N)ncnc43)C[C@@H]2O)cc1 |  |  |  | 5.00 | Metabolite_Notdetected |  |  |  | < 5.00 | < 5.00 |  |  | Stable |  |  |  |  |  | 74000 | 7 |
| CCCCCCCCCCCCCCCCCC(=O)c1ccc(COP(=O)(OCc2ccc(OC(=O)CCCCCC)cc2)OP(=O)(O)OP(=O)(O)OC[C@@H]2C=C[C@H](n3cc(C)c(=O)[nH]c3=O)O2)cc1 (stereo not given in full) | 0.167 | 109 | 6.9 | 6.36 | Metabolite_Notdetected | Metabolite_Detected | Metabolite_Detected | Metabolite_Notdetected | 6.40 | 5.96 |  |  |  |  |  |  |  |  | 34000 |  |
| CCCCCCCCCCCCCCCCCC(=O)Oc1ccc(COP(=O)(OCc2ccc(OC(=O)CCCC)cc2)OP(=O)(O)OP(=O)(O)OC[C@@H]2C=C[C@H](n3cc(C)c(=O)[nH]c3=O)O2)cc1 (stereo not given in full) |  | 50 |  | 6.92 |  |  |  |  | 6.27 | 7.00 |  |  |  |  |  |  |  |  | 33000 |  |
| CCCCCCCCCC(=O)c1ccc(COP(=O)(O)OP(=O)(O)OP(=O)(O)OC[C@H]2O[C@@H](n3cc(C)c(=O)[nH]c3=O)C[C@@H]2O)cc1 |  |  | > 30 | 5.18 | Metabolite_Notdetected |  |  |  | < 5.00 | 5.06 |  | Not Active | Stable |  |  |  | Active | 98 | 10000 |  |

The next lines start with results.

| half-life [1] [h] | half-life [2] [h] | half-life [3] [h] | pEC50 [4] | Drug metabolism [6] | Drug metabolism [7] | Drug metabolism [8] | Drug metabolism [9] | pEC50 [10] | pEC50 [11] | Drug metabolism [12] | Activity [13] | Stabilty [14] | Drug metabolism [15] | remaining at 98 h [16] [%] | Activity [17] | Activity [19] | remaining at 98 h [20] [%] | Structure (SMILES) | CC50 [5] [nM] | selectivity ratio [18] |
| --- | --- | --- | --- | --- | --- | --- | --- | --- | --- | --- | --- | --- | --- | --- | --- | --- | --- | --- | --- | --- |
|  |  | > 30 |  | Metabolite_Notdetected |  |  |  |  |  | Metabolite_Notdetected | Not Active | Stable | Metabolite_Notdetected | 89 | Active |  |  | CCCCCCCCCC(=O)c1ccc(COP(=O)(O)OP(=O)(O)OP(=O)(O)OC[C@@H]2C=C[C@H](n3cc(C)c(=O)[nH]c3=O)O2)cc1 |  |  |
| 0.167 | 43 | 1.1 | 6.43 | Metabolite_Notdetected | Metabolite_Detected | Metabolite_Detected | Metabolite_Notdetected | 5.60 | 5.92 |  |  |  |  |  |  |  |  | CCCCCCCCCC(=O)c1ccc(COP(=O)(OCc2ccc(OC(=O)CCCC)cc2)OP(=O)(O)OP(=O)(O)OC[C@@H]2C=C[C@H](n3cc(C)c(=O)[nH]c3=O)O2)cc1 (stereo not given in full) | 25000 |  |
|  |  | > 30 | 6.48 | Metabolite_Notdetected |  |  |  | 6.59 | 6.22 | Metabolite_Notdetected | Not Active | Stable | Metabolite_Notdetected | 89 | Active |  |  | CCCCCCCCCCCCCCCCCC(=O)c1ccc(COP(=O)(O)OP(=O)(O)OP(=O)(O)OC[C@@H]2C=C[C@H](n3cc(C)c(=O)[nH]c3=O)O2)cc1 | 13000 |  |
|  |  |  | 5.98 |  |  |  |  | < 4.00 | 6.40 |  |  |  |  |  | Active |  |  | Cc1cn([C@H]2C=C[C@@H](COP(=O)(O)OP(=O)(O)OP(=O)(O)O)O2)c(=O)[nH]c1=O [STAVUDINE TRIPHOSPHATE] | > 100000 |  |
|  |  |  | 6.37 |  |  |  |  | 3.82 | 6.66 |  |  |  |  |  |  |  |  | Cc1cn([C@H]2C=C[C@@H](CO)O2)c(=O)[nH]c1=O [STAVUDINE] |  |  |
